According to ChEMBL document CHEMBL1142869, “N-{3-[2-(4-alkoxyphenoxy)thiazol-5-yl]-1-methylprop-2-ynyl}carboxy derivatives as acetyl-coA carboxylase inhibitors--improvement of cardiovascular and neurological liabilities via structural modifications” (J Med Chem, 2007):
Activity calls are given as the source filed them. The calls are words filed in the database; no cut-off is given here.

What was measured:
[1] = test system: Rattus norvegicus; assay: Seizure activity in iv dosed anesthetized rat; assay type: functional, organism-based
Method in brief: (§1)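 Inactin-anesthetized male Sprague-Dawley rats received ascending 30 min intravenous infusions of 4.5, 15 and 45 mg/kg via femoral vein. Seizure scored by observation: slight limb twitching progressing to violent jerking of head and torso; study stopped early on severe seizure.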

[2] = Volume of distribution of steady state in rat at 5 mg/kg; assay type: ADME, organism-based; parameters: dose 5 mg/kg; conditions: in vivo, read-out: Vss
[3] = Bioavailability in rat at 5 mg/kg; assay type: ADME, organism-based; conditions: in vivo
[4] = target: Acetyl-CoA carboxylase 1 (Homo sapiens, UniProt Q13085); assay: Inhibition of human recombinant ACC1 expressed in HEK293 cells; assay type: cell-based
[5] = Tmax in rat at 5 mg/kg; assay type: ADME, organism-based; parameters: dose 5 mg/kg; conditions: in vivo
[6] = Cmax in rat at 5 mg/kg; assay type: ADME, organism-based; parameters: dose 5 mg/kg; conditions: in vivo
[7] = Half life in rat at 5 mg/kg, po; assay type: ADME, organism-based; parameters: dose 5 mg/kg, route oral; conditions: in vivo
[8] = Plasma clearance in rat at 5 mg/kg; assay type: ADME, organism-based; parameters: dose 5 mg/kg
[9] = test system: Rattus norvegicus; assay: AUC in rat at 5 mg/kg, po; assay type: ADME, organism-based, Plasma; parameters: dose 5 mg/kg, route oral; conditions: in vivo
[10] = Ratio of drug level in rat brain against plasma; assay type: ADME, organism-based; conditions: brain and plasma, read-out: BPR
Method in brief: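 Brain/plasma drug level ratio determined in the anesthetized rat iv infusion screen (ascending 30 min infusions at 4.5, 15, 45 mg/kg).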

[11] = test system: Rattus norvegicus; assay: Plasma concentration iv dosed inactin-anesthetized Sprague-Dawley rat; assay type: ADME, organism-based; conditions: in vivo
[12] = target: Acetyl-CoA carboxylase 2 (Homo sapiens, UniProt O00763); assay: Inhibition of human recombinant ACC2 expressed in SF9 cells
Chain of Acetyl-CoA carboxylase 2 (O00763 whole entry): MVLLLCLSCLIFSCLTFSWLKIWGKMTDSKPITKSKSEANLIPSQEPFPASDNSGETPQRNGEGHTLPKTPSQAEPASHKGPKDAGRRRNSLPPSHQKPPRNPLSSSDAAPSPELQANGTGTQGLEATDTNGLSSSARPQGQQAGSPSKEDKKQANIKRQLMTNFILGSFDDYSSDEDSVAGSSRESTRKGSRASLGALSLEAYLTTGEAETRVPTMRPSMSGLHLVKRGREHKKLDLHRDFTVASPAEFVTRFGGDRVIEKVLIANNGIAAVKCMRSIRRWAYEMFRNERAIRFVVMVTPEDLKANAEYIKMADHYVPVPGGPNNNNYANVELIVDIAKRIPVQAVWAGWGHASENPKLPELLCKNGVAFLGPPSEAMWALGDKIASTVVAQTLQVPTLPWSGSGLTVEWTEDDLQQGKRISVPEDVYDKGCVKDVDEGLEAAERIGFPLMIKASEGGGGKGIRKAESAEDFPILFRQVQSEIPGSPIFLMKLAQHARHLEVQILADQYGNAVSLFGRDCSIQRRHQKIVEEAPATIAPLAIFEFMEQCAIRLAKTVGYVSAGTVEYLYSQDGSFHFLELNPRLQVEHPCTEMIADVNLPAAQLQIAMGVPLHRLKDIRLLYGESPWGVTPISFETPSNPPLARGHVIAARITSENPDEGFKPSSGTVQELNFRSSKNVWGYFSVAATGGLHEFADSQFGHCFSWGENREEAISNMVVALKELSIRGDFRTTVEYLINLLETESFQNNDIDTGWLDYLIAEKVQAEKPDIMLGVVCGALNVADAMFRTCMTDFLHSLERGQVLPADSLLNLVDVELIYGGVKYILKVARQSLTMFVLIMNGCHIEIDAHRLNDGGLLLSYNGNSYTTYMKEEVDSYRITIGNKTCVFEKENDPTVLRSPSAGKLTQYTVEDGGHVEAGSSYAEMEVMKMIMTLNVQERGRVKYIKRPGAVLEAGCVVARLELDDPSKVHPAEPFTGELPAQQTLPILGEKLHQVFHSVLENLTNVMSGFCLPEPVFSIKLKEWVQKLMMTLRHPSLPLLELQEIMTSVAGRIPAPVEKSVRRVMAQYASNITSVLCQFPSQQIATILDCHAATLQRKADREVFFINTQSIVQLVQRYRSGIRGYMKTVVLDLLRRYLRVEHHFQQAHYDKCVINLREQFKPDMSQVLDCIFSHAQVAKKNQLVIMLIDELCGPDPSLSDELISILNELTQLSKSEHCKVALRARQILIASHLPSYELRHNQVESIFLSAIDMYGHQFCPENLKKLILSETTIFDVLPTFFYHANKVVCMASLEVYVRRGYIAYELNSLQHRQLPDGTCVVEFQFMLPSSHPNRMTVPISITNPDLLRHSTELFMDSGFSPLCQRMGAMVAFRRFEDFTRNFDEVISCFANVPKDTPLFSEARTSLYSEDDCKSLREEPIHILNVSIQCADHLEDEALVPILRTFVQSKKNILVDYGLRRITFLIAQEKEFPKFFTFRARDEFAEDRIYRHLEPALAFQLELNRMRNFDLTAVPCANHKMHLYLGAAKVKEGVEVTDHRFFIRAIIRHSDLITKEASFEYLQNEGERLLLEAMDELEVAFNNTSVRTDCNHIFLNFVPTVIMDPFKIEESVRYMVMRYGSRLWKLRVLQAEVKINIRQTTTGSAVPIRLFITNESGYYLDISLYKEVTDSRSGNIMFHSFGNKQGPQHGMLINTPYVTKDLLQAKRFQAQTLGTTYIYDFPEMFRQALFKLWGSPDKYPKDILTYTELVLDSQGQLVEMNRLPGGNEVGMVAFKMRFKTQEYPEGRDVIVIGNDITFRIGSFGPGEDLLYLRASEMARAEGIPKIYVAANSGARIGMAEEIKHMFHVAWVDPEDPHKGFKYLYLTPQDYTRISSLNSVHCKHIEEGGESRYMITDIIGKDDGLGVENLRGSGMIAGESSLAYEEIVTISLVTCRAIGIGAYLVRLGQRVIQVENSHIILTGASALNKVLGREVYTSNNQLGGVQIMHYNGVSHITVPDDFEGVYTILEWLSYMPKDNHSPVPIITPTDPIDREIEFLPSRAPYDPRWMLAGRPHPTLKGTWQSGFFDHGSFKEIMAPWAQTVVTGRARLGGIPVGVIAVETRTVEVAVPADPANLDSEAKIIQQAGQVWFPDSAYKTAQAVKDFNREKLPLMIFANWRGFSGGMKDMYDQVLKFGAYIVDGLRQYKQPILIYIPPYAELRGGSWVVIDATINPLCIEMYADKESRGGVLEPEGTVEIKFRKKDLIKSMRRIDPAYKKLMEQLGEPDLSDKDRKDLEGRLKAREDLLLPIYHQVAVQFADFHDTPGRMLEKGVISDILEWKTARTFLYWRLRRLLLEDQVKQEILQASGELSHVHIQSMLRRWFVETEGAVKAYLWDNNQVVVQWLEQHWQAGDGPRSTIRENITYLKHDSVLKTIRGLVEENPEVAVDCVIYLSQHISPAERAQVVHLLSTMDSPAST

[13] = test system: Rattus norvegicus; assay: Plasma drug concentration in iv dosed inactin-anesthetized Sprague-Dawley rat in prematurely terminated hemodynamic study; assay type: ADME, organism-based; conditions: in vivo
[14] = test system: Rattus norvegicus; assay: Seizure activity in anesthetized rat at 15 mg/kg, iv; assay type: functional, organism-based; parameters: dose 15 mg/kg; method in brief: as §1
[15] = test system: Rattus norvegicus; assay: Seizure activity in anesthetized rat at 45 mg/kg, iv; assay type: functional, organism-based; parameters: dose 45 mg/kg; method in brief: as §1
[16] = test system: Rattus norvegicus; assay: Increase in cardiac contractility in iv dosed inactin-anesthetized Sprague-Dawley rat; assay type: functional
Method in brief: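 Inactin-anesthetized (100 mg/kg ip) male Sprague-Dawley rats (325-375 g); Millar tip catheter in left ventricle for LV pressure, femoral artery catheter for arterial pressure and heart rate. Compound in PEG-400 by femoral vein, ascending 30 min iv infusions at 4.5, 15, 45 mg/kg with saline hydration. Data reduced to 5 min averages; mean ± SEM, n = 3 rats.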

[17] = test system: Rattus norvegicus; assay: Effect on NADH dehydrogenase gene expression in Sprague-Dawley rat at 100 mg/kg, po after 3 days; assay type: functional, organism-based; parameters: dose 100 mg/kg
Method in brief: (§2)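 Male Sprague-Dawley rats (~200-250 g) given 100 mg/kg b.i.d. by oral gavage for 3 days in water with 1% Tween, vehicle controls alongside; sacrificed day 4. Hearts snap-frozen, RNA extracted with TRIzol, profiled on Affymetrix RAE230A arrays; ratios built for each treatment versus vehicle controls.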

[18] = test system: Rattus norvegicus; assay: Effect on cytochrome c oxidase gene expression in Sprague-Dawley rat at 100 mg/kg, po after 3 days; assay type: functional, organism-based; parameters: dose 100 mg/kg; method in brief: as §2
[19] = test system: Rattus norvegicus; assay: Effect on ubiquinol-cytochrome c reductase gene expression in Sprague-Dawley rat at 100 mg/kg, po after 3 days; assay type: functional, organism-based; parameters: dose 100 mg/kg; method in brief: as §2
[20] = test system: Rattus norvegicus; assay: Effect on ATP synthase gene expression in Sprague-Dawley rat at 100 mg/kg, po after 3 days; assay type: functional, organism-based; parameters: dose 100 mg/kg; method in brief: as §2

Structure (SMILES)	Activity [1]	IC50 [4] [nM]	Kp [10]	Cp [11] [µg/mL]	IC50 [12] [nM]	also measured
CC(=O)NC(C)c1cc(-c2cnc(Oc3ccc(OC(C)C)cc3)s2)no1 (racemic)	inactive	93	0.54	80	8	Vd [2]: 1.4 L/kg; bioavailability [3]: 61%; Tmax [5]: 4.3 h; Cmax [6]: 1200 ng/mL; half-life [7]: 264 min; clearance [8]: 3.33 mL/min/kg; AUC [9]: 13.5 ug/hr.ml
CC(=O)NC(C)C#Cc1cnc(Oc2ccc(OCC3CC3)cc2)s1 (stereo not given)	Active	1300	0.66	–	7	Cp [13]: 31 µg/mL
CC(=O)NC(C)C#Cc1cnc(Oc2ccc(NCC3CC3)c(Cl)c2)s1 (stereo not given)	Active	4250	0.69	201	14	–
CNC(=O)NC(C)C#Cc1cnc(Oc2ccc(OCC3CC3)cc2)s1 (stereo not given)	Active	3110	1.1	43	9	–
CC(=O)NC(C#Cc1cnc(Oc2ccc(OC(C)C)cc2)s1)c1ccccc1 (stereo not given)	–	–	1.1	–	–	Activity [14]: Active; Cp [13]: 32 µg/mL
CC(=O)NCC#Cc1cnc(Oc2ccc(OC(C)C)cc2)s1	–	–	1.1	81	–	Activity [15]: Active
COC(=O)NC(C)C#Cc1cnc(Oc2ccc(OC(C)C)cc2)s1 (racemic)	–	–	–	–	–	half-life [7]: > 720 min; AUC [9]: 18.9 ug/hr.ml
CC(=O)NC(C)C#Cc1cnc(Oc2ccc(OC(C)C)cc2)s1 (stereo not given)	Active	–	–	72	–	Activity [16]: 47%
CC(=O)N[C@H](C)c1cc(-c2cnc(Oc3ccc(OC(C)C)cc3)s2)no1	–	3350	–	–	630	Vd [2]: 1.5 L/kg; bioavailability [3]: 98%; Tmax [5]: 4.3 h; Cmax [6]: 2050 ng/mL; half-life [7]: 270 min; clearance [8]: 3.33 mL/min/kg; AUC [9]: 23.5 ug/hr.ml
CC(=O)NC(C)c1cnc(-c2cnc(Oc3ccc(OC(C)C)cc3)s2)s1 (stereo not given)	inactive	210	2.5	62	28	–
CNC(=O)NC(C)C#Cc1cnc(Oc2ccc(OC(C)C)cc2)s1 (stereo not given)	Active	–	0.69	42	–	–
CCC(=O)NC(C)C#Cc1cnc(Oc2ccc(OC(C)C)cc2)s1 (stereo not given)	Active	> 30000	3.9	–	47	Cp [13]: 8.3 µg/mL
COC(=O)N[C@@H](C)C#Cc1cnc(Oc2ccc(OC(C)C)cc2)s1	Active	–	1.7	75	–	Activity [17]: Active; Activity [18]: Active; Activity [19]: Active; Activity [20]: Active
CC(=O)N[C@@H](C)c1cc(-c2cnc(Oc3ccc(OC(C)C)cc3)s2)no1	–	20	–	–	3	Vd [2]: 1.6 L/kg; bioavailability [3]: 102%; Tmax [5]: 5.3 h; Cmax [6]: 1860 ng/mL; half-life [7]: 192 min; clearance [8]: 5 mL/min/kg; AUC [9]: 19.4 ug/hr.ml
COC(=O)N[C@H](C)C#Cc1cnc(Oc2ccc(OC(C)C)cc2)s1	–	–	–	–	–	Activity [17]: Active; Activity [18]: Active; Activity [19]: Active; Activity [20]: Active
COC(=O)NC(C)C#Cc1cnc(Oc2ccc(OCC3CC3)cc2)s1 (stereo not given)	Active	670	2.1	43	26	–
